The values that follow come from ChEMBL document CHEMBL1129623, “Effects of multidrug resistance (MDR1) P-glycoprotein expression levels and coordination metal on the cytotoxic potency of multidentate (N4O2) (ethylenediamine)bis[propyl(R-benzylimino)]metal(III) cations” (1996).

Activity calls are given as the source filed them. The rule behind the calls is not given here.

The test system of test [1] is KB 3-1. Description: Compound was tested for cytotoxic lethal concentration on R-ENBPI Al(III) complexs in human drug sensitive (KB-3-1)cells. parentheses value indicates SEM. It counts as functional. Conditions: read-out: LC50 (the source's name). The essentials:
(§1)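 Parental KB-3-1 human epidermal carcinoma cells, no immunodetectable P-glycoprotein, 5000/well in 5% FBS medium, 4 h recovery. Complex was added in triplicate wells up to 100 μM, 72 h at 37 °C, 5% CO2. Cells were TCA-fixed and stained with 0.4% SRB, dye dissolved in 10 mM Tris, A490–450. LC50 was from a sigmoid fit of survival versus vehicle control, Smin constrained to zero.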

Test [2] has as its system KB 3-1. Description: Compound was tested for cytotoxic lethal concentration on R-ENBPI […] complexs in human drug sensitive (KB-3-1)cells. parentheses value indicates SEM. In kind it is functional. Conditions: read-out: LC50 (the source's name). The essentials: as §1
Test [3] deals with KB 3-1. Nature of the test: Compound was tested for cytotoxic lethal concentration on R-ENBPI In(III) complexs in human drug sensitive (KB-3-1)cells. parentheses value indicates SEM. It counts as functional. Conditions: read-out: LC50 (the source's name). The essentials: as §1
For test [4], the system named is KB 3-1. Nature of the test: (§2) Compound was tested for dependency on R-ENBPI Fe(III) complex in human drug sensitive (KB-3-1)cells. In kind it is functional. Conditions: read-out: LC50 (the source's name). The essentials:
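Parameter dependency from the sigmoid fit S={(Smax−Smin)/[1+(C/LC50)^γ]}+Smin of KB-3-1 SRB survival data: 72 h exposure, triplicate wells, up to 100 μM, Smin constrained to zero. It is used to judge overparameterization of the fitted curve.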

In test [5] the test system is KB 3-1. Nature of the test: Compound was tested for dependency on R-ENBPI Al(III) complexs in human drug sensitive (KB-3-1)cells. It counts as functional. The essentials:
(§3)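 KB-3-1 cells were plated at 5000/well in 5% FBS medium and allowed 4 h to recover. Complexes were added in triplicate at concentrations up to 100 μM, then incubated 72 h at 37 °C, 5% CO2. Cells were TCA-fixed and stained with SRB, read at 490–450 nm, and expressed as % of vehicle control. A sigmoid fit with Smin constrained to zero gave LC50 and fit dependencies.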

Test [6] relates to KB 3-1. The test is described as §2. In kind it is functional. The essentials:
as §3

For test [7], the system named is KB 3-1. Description: Compound was tested for dependency on R-ENBPI Ga(III) complexs in human drug sensitive (KB-3-1)cells. It counts as functional. The essentials:
as §3

For test [8], the system named is KB 3-1. Description: Compound was tested for dependency on R-ENBPI In(III) complexs in human drug sensitive (KB-3-1)cells. It counts as functional. The essentials:
as §3

Test [9] deals with KB. Description: Compound was tested for coefficient of variation percent on R-ENBPI Al(III) complex in multi drug resistant (KB-8-5) cells; NA=not applicable. In kind it is functional, cell-based. Conditions: Homo sapiens. The essentials: (§4)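 KB-8-5 multidrug-resistant cells were kept drug-free for 96 h, then plated at 5000/well in 5% FBS medium and allowed 4 h to recover. Complexes were added in triplicate up to 100 μM for 72 h at 37 °C. Survival was read by SRB staining (490–450 nm) relative to vehicle. LC50 came from a sigmoid fit with Smin fixed at zero, giving CV% and dependency statistics.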

For test [10], the system named is KB. Nature of the test: Compound was tested for coefficient of variation percent on R-ENBPI Fe(III) complex in multi drug resistant (KB-8-5) cells; NA=not applicable. It counts as functional, cell-based. Particulars: Homo sapiens. The essentials:
as §4

The subject of test [11] is KB. Nature of the test: Compound was tested for coefficient of variation percent on R-ENBPI Ga(III) complex in multi drug resistant (KB-8-5) cells; NA=not applicable. In kind it is functional, cell-based. Particulars: Homo sapiens. The essentials:
as §4

In test [12] the test system is KB. Nature of the test: Compound was tested for cytotoxic lethal concentration on R-ENBPI Al(III) complex in multi drug resistant (KB-8-5)cells. It counts as functional. Particulars: Homo sapiens, read-out: LC50 (the source's name). The essentials:
(§5)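 KB-8-5 cells are colchicine-selected and express modest MDR1 P-glycoprotein. They were kept in drug-free medium for 96 h, then plated at 5000/well in 5% FBS medium and allowed 4 h recovery. Complex was added in triplicate up to 100 μM, with 72 h at 37 °C, 5% CO2. Read-out was SRB staining after TCA fixation, A490–450. LC50 came from a sigmoid fit (Smin=0) of survival relative to vehicle. Values ≥100 μM were not fitted.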

The subject of test [13] is KB. Nature of the test: Compound was tested for cytotoxic lethal concentration on R-ENBPI Fe(III) complex in multi drug resistant (KB-8-5) cells; NA=not applicable. It counts as functional, cell-based. Particulars: Homo sapiens. The essentials: as §5
Test [14] deals with KB. Description: Compound was tested for cytotoxic lethal concentration on R-ENBPI Ga(III) complex in multi drug resistant (KB-8-5) cells; NA=not applicable. Conditions: Homo sapiens. It counts as functional, cell-based. The essentials: as §5
Test [15] concerns KB. Description: Compound was tested for cytotoxic lethal concentration on R-ENBPI In(III) complex in multi drug resistant (KB-8-5)cells. In kind it is functional. Conditions: Homo sapiens, read-out: LC50 (the source's name). The essentials: as §5
Test [16] concerns KB. Description: Compound was tested for dependency on R-ENBPI Al(III) complex in multi drug resistant (KB-8-5) cells; NA=not applicable. Particulars: Homo sapiens. In kind it is functional, cell-based. The essentials: as §4
The test system of test [17] is KB. Description: Compound was tested for dependency on R-ENBPI Fe(III) complex in multi drug resistant (KB-8-5) cells; NA=not applicable. It counts as functional, cell-based. Particulars: Homo sapiens. The essentials:
as §4

Test [18] concerns KB. Nature of the test: Compound was tested for dependency on R-ENBPI Ga(III) complex in […] (KB-8-5) cells; NA=not applicable. It counts as functional, cell-based. The essentials:
as §4

Test [19] concerns KB. Description: Compound was tested for dependency on R-ENBPI In(III) complex in multi drug resistant (KB-8-5)cells. In kind it is functional, Homo sapiens. The essentials: as §4
Test [20] concerns KB 3-1. Description: Compound was tested for cytotoxic lethal concentration on R-ENBPI […] complexs in human drug sensitive (KB-3-1)cells parentheses value indicates SEM. In kind it is functional. Conditions: read-out: LC50 (the source's name). The essentials:
as §1

Test [21] deals with KB. Nature of the test: Compound was tested for cytotoxic lethal concentration on R-ENBPI Fe(III) complex in multi drug resistant (KB-8-5)cells. Particulars: Homo sapiens, read-out: LC50 (the source's name). In kind it is functional. The essentials:
as §5

Test [22] has as its system KB. Description: Compound was tested for cytotoxic lethal concentration on R-ENBPI Ga(III) complex in multi drug resistant (KB-8-5)cells. It counts as functional. Particulars: Homo sapiens, read-out: LC50 (the source's name). The essentials: as §5
Test [23] deals with KB. Nature of the test: Compound was tested for dependency on R-ENBPI Al(III) complex in multi drug resistant (KB-8-5)cells. In kind it is functional, Homo sapiens. The essentials:
as §4

The test system of test [24] is KB. Description: Compound was tested for dependency on R-ENBPI Ga(III) complex in […] (KB-8-5) cells. It counts as functional. The essentials: as §4
For test [25], the system named is KB 3-1. Description: Compound was tested for cytotoxic lethal concentration on R-ENBPI Al(III) complexs in human drug sensitive (KB-3-1)cells. In kind it is functional. Particulars: read-out: LC50 (the source's name). The essentials:
as §1

Consider `COc1cc(O)c(/C=N/CCCN2CCN(CCC/N=C/c3c(O)cc(OC)cc3OC)C2c2c(O)cc(OC)cc2OC)c(OC)c1`, for which the CC50 with KB 3-1 [1] was under 1.4 µM; in the test with KB 3-1 [2], 3.7 µM; in the test on KB 3-1 [3], 63.8 µM; with KB 3-1 [4], under 1.1 µM; in the test on KB [12], over 100 µM; in the test with KB [15] it was 61.8 µM. Moreover, the Dependency with KB 3-1 [5] came out at 0.39; in the test on KB 3-1 [6], 0.23; in the test on KB 3-1 [7], 0.34; with KB 3-1 [8] it was 0.38; in the test on KB [19], 0.38. For the same molecule, the CV entry in the test on KB [9], in the test with KB [10] and in the test with KB [11] was “inactive” each time. Besides, the LC50 result with KB [13] and with KB [14] was “inactive” each time. The Dependency result with KB [16], in the test with KB [17] and with KB [18] was “inactive” throughout.
For `COc1cccc(/C=N/CCCN2CCN(CCC/N=C/c3cccc(OC)c3O)C2c2cccc(OC)c2O)c1O`, the CC50 was under 42.6 µM in the test with KB 3-1 [20]; 16.6 µM in the test with KB 3-1 [3]; 9 µM in the test with KB 3-1 [4]; under 27.5 µM in the test on KB [12]; over 100 µM in the test on KB [21]; under 110 µM with KB [22]. Also, the CC50 was 24.2 µM with KB [15] and 11.4 µM in the test with KB 3-1 [25]. Moreover, the Dependency with KB 3-1 [5] is 0.46; in the test on KB 3-1 [6], 0.68; in the test with KB 3-1 [7], 0.45; with KB 3-1 [8], 0.41; in the test with KB [23], 0.33; in the test with KB [24], 0.39. The molecule further displayed a Dependency with KB [19] of 0.36. The CV result in the test with KB [10] was “inactive”. Besides, in the test on KB [17], the Dependency entry is “inactive”.
